Source: ChEMBL document CHEMBL1142711 (J Med Chem, 2005)

Columns and labels:
[1] = Relative binding affinity for rat Opioid receptor mu 1 and human Opioid receptor kappa 1
[2] = target: T1, Kappa-type opioid receptor (Homo sapiens, UniProt P41145); experiment: Antagonistic activity against human opioid receptor kappa 1 expressed in CHO cells in [35S]GTP gamma S assay; format: functional, cell-based
Summary of the method: (§1)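 Antagonism in [35S]GTPγS binding on membranes: rat MOR/DOR in C6 cells, human KOR in CHO cells. Agonist dose-response curves run with and without test ligand: DAMGO (MOR), SNC80 (DOR), U69593 (KOR). Ke = [antagonist]/(dose-ratio − 1), ± SEM. Three separate experiments.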

[3] = Relative binding affinity for rat Opioid receptor delta 1 and human Opioid receptor kappa 1
[4] = target: Mu-type opioid receptor (Rattus norvegicus) (UniProt P33535); experiment: Stimulation of [35S]-GTP-gamma S binding to Opioid receptor mu 1 expressed in C6 cells; format: functional, cell-based
Mus musculus [5] = experiment: In vivo effective concentration for agonist activity in mouse tail withdrawal assay for antinociception after 24 hr of pre treatment with U-69,593 icv administration (10 nmol); format: functional, organism-based
Summary of the method: (§2)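 Mouse warm-water tail withdrawal, water at 50 °C. Agonist U69593 given sc, and its dose-response EC50 (mg/kg) determined. Pretreatment 1, 3, 18, 24 or 48 h before, sc at 10 or 32 mg/kg; or icv 10 nmol at 1, 24, 48 or 168 h before. Vehicle control at −1 h. Fold shift and its significance reported.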

[6] = target: Delta-type opioid receptor (Rattus norvegicus) (UniProt P33533); experiment: Antagonistic activity against rat opioid receptor delta 1 expressed in C6 cells in [35S]GTP gamma S assay; format: functional, cell-based; summary of the method: as §1
Mus musculus [7] = experiment: In vivo effective concentration for agonist activity in mouse tail withdrawal assay for antinociception after 24 hr of pre treatment with U-69,593 sc administration (32 mg/kg); format: functional, organism-based; summary of the method: as §2
Mu-type opioid receptor [8] = target: T2, Mu-type opioid receptor (Rattus norvegicus, UniProt P33535); experiment: Agonist activity against Opioid receptor mu 1 expressed in C6 cells in [35S]-GTP-gamma S assay; No stimulation up to 10000 nM; format: functional, cell-based
[9] = target: Mu-type opioid receptor (Rattus norvegicus) (UniProt P33535); experiment: Antagonistic activity against rat opioid receptor mu 1 expressed in C6 cells in [35S]GTP gamma S assay; format: functional, cell-based; summary of the method: as §1
[10] = target: T3, Delta-type opioid receptor (Rattus norvegicus, UniProt P33533); experiment: Inhibition of [3H]diprenorphine binding to rat Opioid receptor delta 1 expressed in C6 cells; format: cell-based
Summary of the method: (§3)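 Competition binding with [3H]diprenorphine on rat MOR or DOR expressed in C6 cells and human KOR in CHO cells. Mean of three experiments, each in duplicate.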

[11] = target: T1, Kappa-type opioid receptor; experiment: Agonist activity against Opioid receptor kappa 1 expressed in CHO cells in [35S]-GTP-gamma S assay; No stimulation up to 10000 nM; format: functional, cell-based
[12] = target: T3, Delta-type opioid receptor; experiment: Agonist activity against Opioid receptor delta 1 expressed in C6 cells in [35S]-GTP-gamma S assay; No stimulation up to 10000 nM; format: functional, cell-based
Mu-type opioid receptor [13] = target: T2, Mu-type opioid receptor; experiment: Agonist activity against rat Opioid receptor mu 1 expressed in C6 cells in [35S]-GTP-gamma S binding assay; format: functional, cell-based
Mu-type opioid receptor [14] = target: T2, Mu-type opioid receptor; experiment: Inhibition of [3H]diprenorphine binding to rat Opioid receptor mu 1 expressed in C6 cells; format: cell-based; summary of the method: as §3
[15] = target: T1, Kappa-type opioid receptor; experiment: Inhibition of [3H]diprenorphine binding to human opioid receptor kappa 1 expressed in CHO cells; format: cell-based; summary of the method: as §3
Mus musculus [16] = experiment: In vivo effective concentration for agonist activity in mouse tail withdrawal assay for antinociception after 1 hr of pre treatment with U-69,593 icv administration (10 nmol); format: functional, organism-based; summary of the method: as §2
Mus musculus [17] = experiment: In vivo effective concentration for agonist activity in mouse tail withdrawal assay for antinociception after 18 h of pre treatment with U-69,593 sc administration (10 mg/kg); format: functional, organism-based; summary of the method: as §2
Mus musculus [18] = experiment: In vivo effective concentration for agonist activity in mouse tail withdrawal assay for antinociception after 1 hr of pre treatment with U-69,593 sc administration (10 mg/kg); format: functional, organism-based; summary of the method: as §2
[19] = target: T1, Kappa-type opioid receptor; experiment: Stimulation of [35S]-GTP-gamma S binding to Opioid receptor kappa 1 expressed in […] cells; format: functional, cell-based
Mus musculus [20] = experiment: In vivo effective concentration for agonist activity in mouse tail withdrawal assay for antinociception after 168h of pre treatment with U-69,593 icv administration (10 nmol); format: functional, organism-based; summary of the method: as §2
Mus musculus [21] = experiment: In vivo effective concentration for agonist activity in mouse tail withdrawal assay for antinociception after 48 hr of pre treatment with U-69,593 icv administration (10 nmol); format: functional, organism-based; summary of the method: as §2
[22] = target: T1, Kappa-type opioid receptor; experiment: Agonist activity against human Opioid receptor kappa 1 expressed in CHO cells in [35S]-GTP-gamma S binding assay; format: functional, cell-based
Mus musculus [23] = experiment: In vivo effective concentration for agonist activity in mouse tail withdrawal assay for antinociception after 3h of pre treatment with U-69,593 sc administration (10 mg/kg); format: functional, organism-based; summary of the method: as §2
Mus musculus [24] = experiment: In vivo effective concentration for agonist activity in mouse tail withdrawal assay for antinociception after 24 hr of pre treatment with U-69,593 sc administration (10 mg/kg); format: functional, organism-based; summary of the method: as §2
Mus musculus [25] = experiment: In vivo effective concentration for agonist activity in mouse tail withdrawal assay for antinociception after 48 hr of pre treatment with U-69,593 sc administration (10 mg/kg); format: functional, organism-based; summary of the method: as §2

T3 sequence (P33533 whole entry): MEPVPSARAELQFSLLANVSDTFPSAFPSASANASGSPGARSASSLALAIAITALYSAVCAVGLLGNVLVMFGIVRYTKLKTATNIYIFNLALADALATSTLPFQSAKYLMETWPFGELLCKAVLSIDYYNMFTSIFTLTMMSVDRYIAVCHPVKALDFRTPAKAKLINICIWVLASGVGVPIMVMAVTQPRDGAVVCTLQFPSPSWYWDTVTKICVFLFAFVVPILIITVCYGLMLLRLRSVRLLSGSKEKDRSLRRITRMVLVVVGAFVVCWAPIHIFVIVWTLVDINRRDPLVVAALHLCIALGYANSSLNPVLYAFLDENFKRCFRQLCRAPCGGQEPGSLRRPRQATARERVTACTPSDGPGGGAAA
T1 sequence (P41145 whole entry): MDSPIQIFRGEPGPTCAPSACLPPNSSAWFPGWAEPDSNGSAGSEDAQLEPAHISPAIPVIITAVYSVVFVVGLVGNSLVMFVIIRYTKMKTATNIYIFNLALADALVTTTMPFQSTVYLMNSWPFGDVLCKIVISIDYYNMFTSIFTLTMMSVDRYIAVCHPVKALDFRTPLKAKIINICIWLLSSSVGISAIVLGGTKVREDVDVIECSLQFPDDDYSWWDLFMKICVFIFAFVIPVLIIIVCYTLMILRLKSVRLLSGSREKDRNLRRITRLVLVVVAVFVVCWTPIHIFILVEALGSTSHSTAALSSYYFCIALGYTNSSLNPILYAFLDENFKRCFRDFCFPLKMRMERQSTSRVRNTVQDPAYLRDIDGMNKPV
Mu-type opioid receptor (Rattus norvegicus), sequence (P33535 whole entry): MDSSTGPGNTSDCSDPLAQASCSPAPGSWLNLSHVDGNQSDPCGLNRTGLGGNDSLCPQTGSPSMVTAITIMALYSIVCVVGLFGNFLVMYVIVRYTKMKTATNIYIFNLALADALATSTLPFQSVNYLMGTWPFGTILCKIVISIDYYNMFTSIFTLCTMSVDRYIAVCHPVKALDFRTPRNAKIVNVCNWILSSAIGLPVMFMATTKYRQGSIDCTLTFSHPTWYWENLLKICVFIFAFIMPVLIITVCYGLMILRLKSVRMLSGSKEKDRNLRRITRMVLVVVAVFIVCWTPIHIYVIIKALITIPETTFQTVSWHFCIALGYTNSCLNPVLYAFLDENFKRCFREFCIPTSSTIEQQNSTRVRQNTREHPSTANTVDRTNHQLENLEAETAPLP
T2 sequence (P33535 whole entry): as above
Delta-type opioid receptor (Rattus norvegicus), sequence (P33533 whole entry): as the sequence (P33533 whole entry) above

Row | SMILES | Ratio [1] | Ke [2] [nM] | Ratio [3] | Stimulation [4] [%] | EC50 (Mus musculus [5]) | Ke [6] [nM] | EC50 (Mus musculus [7]) | Ke [9] [nM] | Ki [10] [nM] | EC50 [11] | EC50 [12] | EC50 (Mu-type opioid receptor [13]) [nM] | Ki (Mu-type opioid receptor [14]) [nM] | Ki [15] [nM] | also measured
1 | C[C@H]1c2c(c3c(n2Cc2ccccc2)[C@@H]2Oc4c(O)ccc5c4[C@@]24CCN(C)[C@H](C5)[C@]4(O)C3)CC2(O)[C@H]3Cc4ccc(O)c(O)c4[C@@]12CCN3C (stereo partly specified) | 0.3 | 311 | 8 | 54 |  |  |  |  |  |  |  |  |  |  | 
2 | Oc1ccc2c3c1O[C@H]1c4[nH]c5c(c4C[C@@]4(O)[C@@H](C2)N(CC2CC2)CC[C@]314)C[C@@]1(O)[C@H]2Cc3ccc(O)c4c3[C@@]1(CCN2CC1CC1)[C@H]5O4 [NORBINALTORPHIMINE] |  | 0.11 |  |  | 31.8 mg/kg | 5.17 | 22.7 mg/kg | 2.38 | 5.8 | Not Active | Not Active |  |  |  | EC50 (Mu-type opioid receptor [8]): Not Active
3 | CN1CC[C@]23c4c5ccc(O)c4O[C@H]2c2[nH]c4c(c2C[C@@]3(O)[C@H]1C5)C[C@@]1(O)[C@H]2Cc3ccc(O)c5c3[C@@]1(CCN2C)[C@H]4O5 | 8 | 27 | 13 | 66 |  |  |  |  | 98.2 | Not Active | Not Active | 1390 | 63.6 | 7.7 | 
4 | Oc1ccc2c3c1O[C@H]1c4c(c5c(n4Cc4ccccc4)[C@@H]4Oc6c(O)ccc7c6[C@@]46CCN(CC4CC4)[C@H](C7)[C@]6(O)C5)C[C@@]4(O)[C@@H](C2)N(CC2CC2)CC[C@]314 | 14 | 0.26 | 12 | 38 | 26.3 mh/kg | 13.3 | 5.7 mh/kg | 25.5 | 8.6 |  | Not Active | 187 | 10 | 0.7 | EC50 (Mus musculus [16]): 49.1 mh/kg; EC50 (Mus musculus [17]): 9 mg/kg; EC50 (Mus musculus [18]): 2 mg/kg; Stimulation [19]: 29%; EC50 (Mus musculus [20]): 37 mh/kg; EC50 (Mus musculus [21]): 74.2 mh/kg; EC50 [22]: 1910 nM; EC50 (Mus musculus [23]): 2.1 mg/kg; EC50 (Mus musculus [24]): 4.4 mg/kg; EC50 (Mus musculus [25]): 9.9 mh/kg
